In ChEMBL document CHEMBL3392966, “Antiproliferative activity of synthetic fatty acid amides from renewable resources” (Bioorg Med Chem, 2015):
Converted amounts (≈) assume the structure as drawn.

Assays:
U-251 [1] = assay: Antiproliferative activity against human U251 cells after 48 hrs by sulforhodamine B assay; type: functional; settings: U-251, 48 h
Outline: (§1)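 Tumor cells grown in RPMI 1640 with 5% fetal bovine serum, with penicillin/streptomycin in experimental cultures. Exposed in 96-well plates to samples in DMSO/RPMI at 0.25, 2.5, 25 and 250 µg/mL, 37 °C, 5% CO2, 48 h. Fixed with 50% trichloroacetic acid before (T0) and after treatment, protein stained with sulforhodamine B and read at 540 nm. GI50, TGI and LC50 in µg/mL from dose-response curves by non-linear regression.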

MCF7 [2] = assay: Antiproliferative activity against human MCF7 cells after 48 hrs by sulforhodamine B assay; type: functional; settings: MCF7, 48 h; outline: as §1
NCI/ADR-RES [3] = assay: Antiproliferative activity against human NCI/ADR-RES cells after 48 hrs by sulforhodamine B assay; type: functional; outline: as §1
786-0 [4] = assay: Antiproliferative activity against human 786-0 cells after 48 hrs by sulforhodamine B assay; type: functional; settings: 786-0, 48 h; outline: as §1
NCI-H460 [5] = assay: Antiproliferative activity against human NCI-H460 cells after 48 hrs by sulforhodamine B assay; type: functional; settings: NCI-H460, 48 h; outline: as §1
[6] = Antiproliferative activity against human PC3 cells after 48 hrs by sulforhodamine B assay; type: functional; settings: PC-3, 48 h; outline: as §1
[7] = Antiproliferative activity against human OVCAR3 cells after 48 hrs by sulforhodamine B assay; type: functional; settings: OVCAR-3, 48 h; outline: as §1
HaCaT [8] = assay: Cytotoxicity against human HaCaT cells after 48 hrs by sulforhodamine B assay; type: cell-based
U-251 [9] = assay: Antiproliferative activity against human U251 cells assessed as tumor growth inhibition after 48 hrs by sulforhodamine B assay; type: functional; settings: U-251, 48 h; outline: as §1
MCF7 [10] = assay: Antiproliferative activity against human MCF7 cells assessed as tumor growth inhibition after 48 hrs by sulforhodamine B assay; type: functional; settings: MCF7, 48 h; outline: as §1
NCI/ADR-RES [11] = assay: Antiproliferative activity against human NCI/ADR-RES cells assessed as tumor growth inhibition after 48 hrs by sulforhodamine B assay; type: functional; outline: as §1
786-0 [12] = assay: Antiproliferative activity against human 786-0 cells assessed as tumor growth inhibition after 48 hrs by sulforhodamine B assay; type: functional; settings: 786-0, 48 h; outline: as §1
NCI-H460 [13] = assay: Antiproliferative activity against human NCI-H460 cells assessed as tumor growth inhibition after 48 hrs by sulforhodamine B assay; type: functional; settings: NCI-H460, 48 h; outline: as §1
[14] = Antiproliferative activity against human PC3 cells assessed as tumor growth inhibition after 48 hrs by sulforhodamine B assay; type: functional; settings: PC-3, 48 h; outline: as §1
[15] = Antiproliferative activity against human OVCAR3 cells assessed as tumor growth inhibition after 48 hrs by sulforhodamine B assay; type: functional; settings: OVCAR-3, 48 h; outline: as §1
HaCaT [16] = assay: Cytotoxicity against human HaCaT cells assessed as tumor growth inhibition after 48 hrs by sulforhodamine B assay; type: cell-based
Outline: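 Non-tumor lines (human HaCaT keratinocytes; Vero) in RPMI 1640 with 5% FBS, with penicillin/streptomycin added to experimental cultures. 48 h exposure at 0.25–250 µg/mL (DMSO/RPMI), 37 °C, 5% CO2. TCA fixation at time zero and at end, sulforhodamine B protein stain, absorbance 540 nm. TGI (total growth inhibition) from non-linear regression of the dose-response curve.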

Row | SMILES | GI50 (U-251 [1]) | GI50 (MCF7 [2]) | GI50 (NCI/ADR-RES [3]) | GI50 (786-0 [4]) | GI50 (NCI-H460 [5]) | GI50 [6] | GI50 [7] | LC50 (HaCaT [8]) | TGI (U-251 [9]) | TGI (MCF7 [10]) | TGI (NCI/ADR-RES [11]) | TGI (786-0 [12]) | TGI (NCI-H460 [13]) | TGI [14] | TGI [15] | TGI (HaCaT [16])
1 | CCCCCCCC/C=C\CCCCCCCC(=O)N1CCCCC1 | 6.7 µg/mL (≈ 19.2 µM) | 7.6 µg/mL (≈ 21.7 µM) | 7.7 µg/mL (≈ 22 µM) | 10.6 µg/mL (≈ 30.3 µM) | 23 µg/mL (≈ 65.8 µM) | 8.7 µg/mL (≈ 24.9 µM) | 9.3 µg/mL (≈ 26.6 µM) | 7.7 µg/mL (≈ 22 µM) | 25 µg/mL (≈ 71.5 µM) | 33.3 µg/mL (≈ 95.3 µM) | 47.4 µg/mL (≈ 136 µM) | 40.7 µg/mL (≈ 116 µM) | 40.7 µg/mL (≈ 116 µM) | 31.8 µg/mL (≈ 91 µM) | 35.4 µg/mL (≈ 101 µM) | 47.9 µg/mL (≈ 137 µM)
2 | CCCCCCCC/C=C\CCCCCCCC(=O)N1CCOCC1 | 2.8 µg/mL (≈ 7.96 µM) | 4.9 µg/mL (≈ 13.9 µM) | 3.3 µg/mL (≈ 9.39 µM) | 4.5 µg/mL (≈ 12.8 µM) | 7.9 µg/mL (≈ 22.5 µM) | 5.2 µg/mL (≈ 14.8 µM) | 4.9 µg/mL (≈ 13.9 µM) | 5.3 µg/mL (≈ 15.1 µM) | 6.6 µg/mL (≈ 18.8 µM) | 13.1 µg/mL (≈ 37.3 µM) | 10.6 µg/mL (≈ 30.2 µM) | 11.2 µg/mL (≈ 31.9 µM) | 34.7 µg/mL (≈ 98.7 µM) | 14.8 µg/mL (≈ 42.1 µM) | 13.9 µg/mL (≈ 39.5 µM) | 23.2 µg/mL (≈ 66 µM)
3 | CCCCCC[C@@H](O)C/C=C\CCCCCCCC(=O)NCc1ccccc1 | 8.6 µg/mL (≈ 22.2 µM) | 37.8 µg/mL (≈ 97.5 µM) | 8.6 µg/mL (≈ 22.2 µM) | 32.3 µg/mL (≈ 83.3 µM) | 32.3 µg/mL (≈ 83.3 µM) | 123 µg/mL (≈ 316 µM) | 31.6 µg/mL (≈ 81.5 µM) | 30.8 µg/mL (≈ 79.5 µM) | 47.5 µg/mL (≈ 123 µM) | 104 µg/mL (≈ 270 µM) | 46.6 µg/mL (≈ 120 µM) | 71.5 µg/mL (≈ 184 µM) | 179 µg/mL (≈ 461 µM) | 123 µg/mL (≈ 316 µM) | 86 µg/mL (≈ 222 µM) | 66.5 µg/mL (≈ 172 µM)
4 | CCCCCC[C@@H](O)C/C=C\CCCCCCCC(=O)N1CCOCC1 | 33.1 µg/mL (≈ 90 µM) | 41.8 µg/mL (≈ 114 µM) | 29.4 µg/mL (≈ 80 µM) | 36 µg/mL (≈ 97.9 µM) | 49.1 µg/mL (≈ 134 µM) | 38.5 µg/mL (≈ 105 µM) | 31 µg/mL (≈ 84.3 µM) | 41.3 µg/mL (≈ 112 µM) | 54.5 µg/mL (≈ 148 µM) | 116 µg/mL (≈ 314 µM) | 143 µg/mL (≈ 388 µM) | 75.7 µg/mL (≈ 206 µM) | 152 µg/mL (≈ 415 µM) | 72.6 µg/mL (≈ 198 µM) | 62.2 µg/mL (≈ 169 µM) | 97.4 µg/mL (≈ 265 µM)
5 | CCCCC/C=C\C/C=C\CCCCCCCC(=O)N[C@@H](C)c1ccccc1 | 0.7 µg/mL (≈ 1.82 µM) | 5.3 µg/mL (≈ 13.8 µM) | 3 µg/mL (≈ 7.82 µM) | 3.2 µg/mL (≈ 8.34 µM) | 6.1 µg/mL (≈ 15.9 µM) | 6.8 µg/mL (≈ 17.7 µM) | 3.5 µg/mL (≈ 9.12 µM) | 1.3 µg/mL (≈ 3.39 µM) | 5.1 µg/mL (≈ 13.3 µM) | 38.6 µg/mL (≈ 101 µM) | 16.4 µg/mL (≈ 42.8 µM) | 7.7 µg/mL (≈ 20.1 µM) | 38.9 µg/mL (≈ 101 µM) | 7.7 µg/mL (≈ 20.1 µM) | 20 µg/mL (≈ 52.1 µM) | 77.2 µg/mL (≈ 201 µM)
6 | CCCCCCCCCCCCCCCC(=O)N1CCCC1 | 4.6 µg/mL (≈ 14.9 µM) | 4.6 µg/mL (≈ 14.9 µM) | 4.6 µg/mL (≈ 14.9 µM) | 5.5 µg/mL (≈ 17.8 µM) | 5.9 µg/mL (≈ 19.1 µM) | 4.7 µg/mL (≈ 15.2 µM) | 6.3 µg/mL (≈ 20.4 µM) | 4.8 µg/mL (≈ 15.5 µM) | 11.4 µg/mL (≈ 36.8 µM) | 13.2 µg/mL (≈ 42.6 µM) | 30 µg/mL (≈ 96.9 µM) | 16.1 µg/mL (≈ 52 µM) | 33.5 µg/mL (≈ 108 µM) | 12.2 µg/mL (≈ 39.4 µM) | 22.9 µg/mL (≈ 74 µM) | 12.9 µg/mL (≈ 41.7 µM)
7 | CCCCCCCCCCCCCCCCCC(=O)N[C@H](C)c1ccccc1 | 161 µg/mL (≈ 414 µM) | 0.06 µg/mL (≈ 0.155 µM) | 25.7 µg/mL (≈ 66.3 µM) | – | – | – | – | – | > 250 µg/mL | > 250 µg/mL | > 250 µg/mL | > 250 µg/mL | > 250 µg/mL | > 250 µg/mL | > 250 µg/mL | > 250 µg/mL
8 | CCCCCCCCCCCCCCCCCC(=O)N[C@@H](C)c1ccccc1 | – | – | – | – | – | – | – | 69.5 µg/mL (≈ 179 µM) | > 250 µg/mL | > 250 µg/mL | > 250 µg/mL | > 250 µg/mL | > 250 µg/mL | > 250 µg/mL | > 250 µg/mL | > 250 µg/mL
9 | CCCCCCCC/C=C\CCCCCCCC(=O)NCc1ccccc1 | 55.4 µg/mL (≈ 149 µM) | 53.4 µg/mL (≈ 144 µM) | 50.3 µg/mL (≈ 135 µM) | 104 µg/mL (≈ 281 µM) | 94.9 µg/mL (≈ 255 µM) | 107 µg/mL (≈ 288 µM) | 103 µg/mL (≈ 278 µM) | 92 µg/mL (≈ 248 µM) | > 250 µg/mL | > 250 µg/mL | > 250 µg/mL | > 250 µg/mL | > 250 µg/mL | > 250 µg/mL | > 250 µg/mL | > 250 µg/mL
10 | CCCCCCCCCCCCCCCC(=O)NCc1ccccc1 | – | – | – | – | – | – | – | – | > 250 µg/mL | > 250 µg/mL | > 250 µg/mL | > 250 µg/mL | > 250 µg/mL | > 250 µg/mL | > 250 µg/mL | > 250 µg/mL
